Where two headings read alike, the source gives them in different places.
Tests used:
human TMEM16A [1] = target: T1, human TMEM16A (Homo sapiens, UniProt Q5XXA6, DEL476-501); assay: TMEM16A functional assay; assay type: cell-based; details: for TMEM16A inhibition activity on initial testing: tested at 10 µM, fluorescence plate reader assay
T1 sequence (Q5XXA6 with tags, fused parts or gaps isoform Q5XXA6-5 DEL539-564): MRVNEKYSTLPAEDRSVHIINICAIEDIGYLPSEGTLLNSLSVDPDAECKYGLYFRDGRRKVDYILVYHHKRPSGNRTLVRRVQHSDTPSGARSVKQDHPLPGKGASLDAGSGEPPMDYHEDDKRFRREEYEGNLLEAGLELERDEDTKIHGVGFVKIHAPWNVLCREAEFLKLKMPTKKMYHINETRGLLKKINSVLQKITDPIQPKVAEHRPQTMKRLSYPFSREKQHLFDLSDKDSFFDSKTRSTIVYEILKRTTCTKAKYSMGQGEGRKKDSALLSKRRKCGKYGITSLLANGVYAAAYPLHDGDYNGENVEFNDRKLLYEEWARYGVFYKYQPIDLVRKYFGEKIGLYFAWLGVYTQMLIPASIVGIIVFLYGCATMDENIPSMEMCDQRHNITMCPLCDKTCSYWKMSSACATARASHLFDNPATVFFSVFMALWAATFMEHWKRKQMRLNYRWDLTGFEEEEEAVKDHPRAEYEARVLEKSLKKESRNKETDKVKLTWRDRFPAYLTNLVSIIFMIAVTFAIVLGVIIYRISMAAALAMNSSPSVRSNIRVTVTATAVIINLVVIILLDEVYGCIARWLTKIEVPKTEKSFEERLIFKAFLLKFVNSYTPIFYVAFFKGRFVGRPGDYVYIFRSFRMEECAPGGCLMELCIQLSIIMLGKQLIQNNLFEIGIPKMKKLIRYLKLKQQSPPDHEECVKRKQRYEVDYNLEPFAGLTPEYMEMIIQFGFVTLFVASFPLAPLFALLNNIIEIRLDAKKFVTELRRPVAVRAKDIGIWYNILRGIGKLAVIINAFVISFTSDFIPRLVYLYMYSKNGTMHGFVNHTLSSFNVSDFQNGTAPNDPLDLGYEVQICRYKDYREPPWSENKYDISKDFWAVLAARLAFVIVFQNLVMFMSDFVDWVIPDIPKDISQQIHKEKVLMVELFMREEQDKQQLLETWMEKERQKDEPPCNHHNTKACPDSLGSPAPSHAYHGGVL
Method in brief: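 FRT cells stably co-expressing human TMEM16A (abc isoform) and YFP-H148Q/I152L/F46L, assayed 24 h after plating. Wells washed twice with PBS; test compound added in DMSO for 10 min. Fluorescence read every 400 ms: 2 s baseline, 140 mM iodide added at 2 s, then 70 mM iodide containing 300 µM ATP at 6.4 s. Initial iodide influx rate fitted by non-linear regression. Screen at 10 µM; IC50 from concentration-inhibition data.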

human TMEM16A [2] = target: T1, human TMEM16A; assay: Short-circuit current assay in FRT-TMEM16A cells; assay type: cell-based
Method in brief: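 FRT cells stably expressing human TMEM16A, grown on Snapwell inserts and mounted in Ussing chambers. Basolateral membrane permeabilized with amphotericin B (250 µg/ml, 30 min). Chloride gradient: HCO3-buffered basolateral solution; apical 120 mM NaCl replaced by Na gluconate. 37 °C, 95% O2/5% CO2, 10-min stabilization. Test compound added apically 5 min before activation by 100 µM ATP. IC50 from short-circuit current concentration-dependence.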

human TMEM16A [3] = target: T1, human TMEM16A; details: read-out: IC50, short-circuit current assay of TMEM16A function; as reported previously; cited from earlier work

Row | IC50 (human TMEM16A [1]) | TMEM16A inhibition activity on initial testing (human TMEM16A [1]) | IC50 (human TMEM16A [2]) | Structure (SMILES) | IC50 (human TMEM16A [3])
1 | 6200 nM | measurable activity |  | Cc1c(O)nc(SCC(=O)Nc2nc(-c3ccccc3)cs2)nc1C(F)(F)F [Compound 9ao, 2-(4-Hydroxy-5-methyl-6-trifluoromethyl-pyrimidin-2-ylsulfanyl)-N-(4-phenyl-thiazol-2-yl)-acetamide] | 
2 | 3500 nM | measurable activity | ~1000 nM | CCc1c(C)nc(SCC(=O)Nc2nc(-c3cccs3)cs2)nc1O [Compound 9bo, 2-(5-Ethyl-4-hydroxy-6-methyl-pyrimidin-2-ylsulfanyl)-N-(4-thiophen-2-yl-thiazol-2-yl)-acetamide] | 
3 | 2900 nM | measurable activity | ~3000 nM | Cc1nc(SCC(=O)Nc2nc(-c3cccs3)cs2)nc(O)c1C [Compound 9bs, 2-(4-Hydroxy-5,6-dimethyl-pyrimidin-2-ylsulfanyl)-N-(4-thiophen-2-yl-thiazol-2-yl)-acetamide] | 
4 |  |  |  | CCc1c(C)nc(SCC(=O)Nc2nc(-c3ccc(OC)cc3)cs2)[nH]c1=O [Compound T16Ainh-A01] | ~1000 nM

— paper PMC4958041 (Journal of enzyme inhibition and medicinal chemistry, 2016)
